{"source": "ChEMBL document CHEMBL1155281", "about": "“Synthesis, spectroscopic characterization and antibacterial activity of new cobalt(II) complexes of unsymmetrical tetradentate (OSN2) Schiff base ligands” (2009)", "key": {"Klebsiella pneumoniae [1]": {"tested_on": "Klebsiella pneumoniae", "test": "Antibacterial activity against Klebsiella pneumoniae RITCC 1249 at 100 ul after overnight incubation by agar well diffusion method", "type": "functional", "how_it_was_run": "(§1)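 Agar well diffusion. Inoculum came from a 12 h, 37 °C enrichment culture in 1 ml Mueller–Hinton broth and was spread on Mueller–Hinton agar. Wells cut with a 6 mm cork borer and filled with 100 µL of compound solution; methanol blank. Incubated overnight at 37 °C, then inhibition zone diameter measured. Triplicate, averaged.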"}, "Pseudomonas aeruginosa [2]": {"tested_on": "Pseudomonas aeruginosa", "test": "Antibacterial activity against Pseudomonas aeruginosa RITCC 1547 after 24 hrs by macrodilution broth susceptibility assay", "type": "functional", "settings": "RITCC 1547, 24 h", "how_it_was_run": "(§2)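 Macro-dilution broth series of 12 tubes, each holding 1 ml Mueller–Hinton broth. Tube one received 1 ml of 100 mg/ml test solution, then serial dilution down the series. Added 1 ml bacterial suspension matched to 0.5 McFarland (1.5 ×10⁸ cfu/ml). Incubated 37 °C for 24 h. MIC taken as the last tube without turbidity.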"}, "Streptococcus agalactiae [3]": {"tested_on": "Streptococcus agalactiae", "test": "Antibacterial activity against Streptococcus agalactiae RITCC 1913 at 100 ul after overnight incubation by agar well diffusion method", "type": "functional", "how_it_was_run": "as §1"}, "Streptococcus pyogenes [4]": {"tested_on": "Streptococcus pyogenes", "test": "Antibacterial activity against Streptococcus pyogenes RITCC 1940 at 100 ul after overnight incubation by agar well diffusion method", "type": "functional", "how_it_was_run": "as §1"}, "Staphylococcus aureus [5]": {"tested_on": "Staphylococcus aureus", "test": "Antibacterial activity against Staphylococcus aureus RITCC 1885 after 24 hrs by macrodilution broth susceptibility assay", "type": "functional", "settings": "RITCC 1885, 24 h", "how_it_was_run": "as §2"}, "Bacillus anthracis [6]": {"tested_on": "Bacillus anthracis", "test": "Antibacterial activity against Bacillus anthracis RITCC 1036 at 100 ul after overnight incubation by agar well diffusion method", "type": "functional"}, "Streptococcus agalactiae [7]": {"tested_on": "Streptococcus agalactiae", "test": "Antibacterial activity against Streptococcus agalactiae RITCC 1913 after 24 hrs by macrodilution broth susceptibility assay", "type": "functional", "settings": "RITCC 1913, 24 h", "how_it_was_run": "as §2"}, "Klebsiella pneumoniae [8]": {"tested_on": "Klebsiella pneumoniae", "test": "Antibacterial activity against Klebsiella pneumoniae RITCC 1249 after 24 hrs by macrodilution broth susceptibility assay", "type": "functional", "settings": "RITCC 1249, 24 h", "how_it_was_run": "as §2"}, "Pseudomonas aeruginosa [9]": {"tested_on": "Pseudomonas aeruginosa", "test": "Antibacterial activity against Pseudomonas aeruginosa RITCC 1547 at 100 ul after overnight incubation by agar well diffusion method", "type": "functional", "how_it_was_run": "as §1"}, "Bacillus anthracis [10]": {"tested_on": "Bacillus anthracis", "test": "Antibacterial activity against Bacillus anthracis RITCC 1036 after 24 hrs by macrodilution broth susceptibility assay", "type": "functional", "settings": "RITCC 1036, 24 h"}, "Staphylococcus aureus [11]": {"tested_on": "Staphylococcus aureus", "test": "Antibacterial activity against Staphylococcus aureus RITCC 1885 at 100 ul after overnight incubation by agar well diffusion method", "type": "functional", "how_it_was_run": "as §1"}, "Streptococcus pyogenes [12]": {"tested_on": "Streptococcus pyogenes", "test": "Antibacterial activity against Streptococcus pyogenes RITCC 1940 after 24 hrs by macrodilution broth susceptibility assay", "type": "functional", "settings": "RITCC 1940, 24 h", "how_it_was_run": "as §2"}, "Streptococcus pyogenes [13]": {"tested_on": "Streptococcus pyogenes", "test": "Antibacterial activity against Streptococcus pyogenes RITCC 1940 at 10 ug after overnight incubation by agar well diffusion method", "type": "functional, organism-based", "how_it_was_run": "(§3)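 Bacteria were enriched in 1 ml Mueller–Hinton broth at 37 °C for 12 h, then cultured on Mueller–Hinton agar. Wells were cut with a 6 mm cork borer and filled with test solution, with gentamicine as the standard antibiotic. Plates were incubated overnight at 37 °C and inhibition-zone diameters were measured. Values are the average of triplicates. A methanol-only blank was included.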"}, "Bacillus anthracis [14]": {"tested_on": "Bacillus anthracis", "test": "Antibacterial activity against Bacillus anthracis RITCC 1036 at 10 ug after overnight incubation by agar well diffusion method", "type": "functional, organism-based"}, "Klebsiella pneumoniae [15]": {"tested_on": "Klebsiella pneumoniae", "test": "Antibacterial activity against Klebsiella pneumoniae RITCC 1249 at 10 ug after overnight incubation by agar well diffusion method", "type": "functional, organism-based", "how_it_was_run": "as §3"}}, "data": [{"compound": "COc1ccc(O)c(/C=N/CCSCCc2ccccn2)c1", "values": [{"measurement": "inhibition zone (IZ)", "setting": "Klebsiella pneumoniae [1]", "result": 20, "unit": "mm"}, {"measurement": "MIC", "setting": "Pseudomonas aeruginosa [2]", "result": 50, "unit": "mg/mL"}, {"measurement": "inhibition zone (IZ)", "setting": "Streptococcus agalactiae [3]", "result": 20, "unit": "mm"}, {"measurement": "inhibition zone (IZ)", "setting": "Streptococcus pyogenes [4]", "result": 40, "unit": "mm"}, {"measurement": "MIC", "setting": "Staphylococcus aureus [5]", "result": 50, "unit": "mg/mL"}, {"measurement": "inhibition zone (IZ)", "setting": "Bacillus anthracis [6]", "result": 20, "unit": "mm"}, {"measurement": "MIC", "setting": "Streptococcus agalactiae [7]", "result": 25, "unit": "mg/mL"}, {"measurement": "MIC", "setting": "Klebsiella pneumoniae [8]", "result": 25, "unit": "mg/mL"}, {"measurement": "inhibition zone (IZ)", "setting": "Pseudomonas aeruginosa [9]", "result": 10, "unit": "mm"}, {"measurement": "MIC", "setting": "Bacillus anthracis [10]", "result": 25, "unit": "mg/mL"}, {"measurement": "inhibition zone (IZ)", "setting": "Staphylococcus aureus [11]", "result": 10, "unit": "mm"}, {"measurement": "MIC", "setting": "Streptococcus pyogenes [12]", "result": 6.25, "unit": "mg/mL"}]}, {"compound": "Oc1ccc(Br)cc1/C=N/CCSCCc1ccccn1", "values": [{"measurement": "inhibition zone (IZ)", "setting": "Klebsiella pneumoniae [1]", "result": 30, "unit": "mm"}, {"measurement": "MIC", "setting": "Pseudomonas aeruginosa [2]", "result": 25, "unit": "mg/mL"}, {"measurement": "inhibition zone (IZ)", "setting": "Streptococcus agalactiae [3]", "result": 50, "unit": "mm"}, {"measurement": "inhibition zone (IZ)", "setting": "Streptococcus pyogenes [4]", "result": 40, "unit": "mm"}, {"measurement": "MIC", "setting": "Staphylococcus aureus [5]", "result": 6.25, "unit": "mg/mL"}, {"measurement": "inhibition zone (IZ)", "setting": "Bacillus anthracis [6]", "result": 50, "unit": "mm"}, {"measurement": "MIC", "setting": "Streptococcus agalactiae [7]", "result": 3.12, "unit": "mg/mL"}, {"measurement": "MIC", "setting": "Klebsiella pneumoniae [8]", "result": 12.5, "unit": "mg/mL"}, {"measurement": "inhibition zone (IZ)", "setting": "Pseudomonas aeruginosa [9]", "result": 20, "unit": "mm"}, {"measurement": "MIC", "setting": "Bacillus anthracis [10]", "result": 3.12, "unit": "mg/mL"}, {"measurement": "inhibition zone (IZ)", "setting": "Staphylococcus aureus [11]", "result": 40, "unit": "mm"}, {"measurement": "MIC", "setting": "Streptococcus pyogenes [12]", "result": 6.25, "unit": "mg/mL"}]}, {"compound": "GENTAMICIN", "values": [{"measurement": "inhibition zone (IZ)", "setting": "Streptococcus pyogenes [13]", "result": 20, "unit": "mm"}, {"measurement": "inhibition zone (IZ)", "setting": "Bacillus anthracis [14]", "result": 32, "unit": "mm"}, {"measurement": "inhibition zone (IZ)", "setting": "Klebsiella pneumoniae [15]", "result": 20, "unit": "mm"}]}, {"compound": "O=[N+]([O-])c1ccc(O)c(/C=N/CCSCCc2ccccn2)c1", "values": [{"measurement": "inhibition zone (IZ)", "setting": "Klebsiella pneumoniae [1]", "result": 20, "unit": "mm"}, {"measurement": "MIC", "setting": "Pseudomonas aeruginosa [2]", "result": 25, "unit": "mg/mL"}, {"measurement": "inhibition zone (IZ)", "setting": "Streptococcus agalactiae [3]", "result": 30, "unit": "mm"}, {"measurement": "inhibition zone (IZ)", "setting": "Streptococcus pyogenes [4]", "result": 40, "unit": "mm"}, {"measurement": "MIC", "setting": "Staphylococcus aureus [5]", "result": 25, "unit": "mg/mL"}, {"measurement": "inhibition zone (IZ)", "setting": "Bacillus anthracis [6]", "result": 20, "unit": "mm"}, {"measurement": "MIC", "setting": "Streptococcus agalactiae [7]", "result": 12.5, "unit": "mg/mL"}, {"measurement": "MIC", "setting": "Klebsiella pneumoniae [8]", "result": 25, "unit": "mg/mL"}, {"measurement": "inhibition zone (IZ)", "setting": "Pseudomonas aeruginosa [9]", "result": 20, "unit": "mm"}, {"measurement": "MIC", "setting": "Bacillus anthracis [10]", "result": 25, "unit": "mg/mL"}, {"measurement": "inhibition zone (IZ)", "setting": "Staphylococcus aureus [11]", "result": 20, "unit": "mm"}, {"measurement": "MIC", "setting": "Streptococcus pyogenes [12]", "result": 6.25, "unit": "mg/mL"}]}]}
